Consider ten compounds from ChEMBL document CHEMBL3758103, “Anti-herpetic and anti-dengue activity of abietane ferruginol analogues synthesized from (+)-dehydroabietylamine” (Eur J Med Chem, 2016).

Structures are written as SMILES. Calls of active or inactive are those of the source. The calls are words filed in the database; no cut-off is given here.

By IC50 is commonly meant the concentration at which inhibition is half-maximal.

Test [1] deals with HeLa. Briefly: Cytotoxicity against human HeLa cells assessed as cell growth inhibition after 48 hrs by MTT assay. The class given is functional, cell-based. The method in brief: (§1)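 MTT assay. Vero and HeLa cells plated at 2.0 × 10^4/well and preincubated 24 h; Jurkat and U937 plated at 3.0 × 10^4/well. Compounds were applied 48 h at 37 °C, 5% CO2, with 0.05% DMSO. Absorbance read at 570 nm and IC50 taken by linear regression. Values are the geometric mean of two experiments in quadruplicate.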
A general note: Tetrazolium assays rely on reduction of a dye to a coloured formazan, in cell work by metabolically active cells.

Test [2] concerns Jurkat. Description: Cytotoxicity against human Jurkat cells assessed as cell growth inhibition after 48 hrs by MTT assay. It counts as functional, cell-based. The method in brief: as §1
The test system of test [3] is Jurkat. Briefly: Selectivity index, ratio of IC50 for African green monkey Vero cells to IC50 for human Jurkat cells. The class given is functional. The method in brief:
(§2)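 SI calculated as Vero IC50 divided by HeLa, Jurkat or U937 IC50, all from the 48 h MTT assay.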

The nature of test [4]: Cytotoxicity against human U937 cells assessed as cell growth inhibition after 48 hrs by MTT assay. The following applies: U-937, 48 h. The class given is functional, cell-based. Put shortly: as §1
Test [5] has as its system Vero. Description: Selectivity index, ratio of IC50 for African green monkey Vero cells to IC50 for human U937 cells. It counts as functional. Put shortly: as §2
For test [6], the system named is Vero. Description: Cytotoxicity against African green monkey Vero cells assessed as cell growth inhibition after 48 hrs by MTT assay. The class given is cell-based. The following applies: Chlorocebus sabaeus. Put shortly: as §1
For test [7], the system named is Fusarium oxysporum. Briefly: Antifungal activity against Fusarium oxysporum ATCC 48112 assessed as microbial growth inhibition after 48 hrs by microdilution assay. The class given is functional, organism-based. Put shortly:
(§3)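 Broth microdilution under CLSI M38-A with modifications, in duplicate, at final compound concentrations of 50–3.125 μg/mL. […] Values are the geometric mean of duplicate tests in three assays. Assay DMSO was 0.05%.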
For orientation: Broth dilution looks for growth in wells or tubes with falling amounts of substance.

Test [8] relates to Aspergillus fumigatus. Briefly: Antifungal activity against Aspergillus fumigatus ATCC 204305 assessed as microbial growth inhibition by microdilution assay. It counts as functional, organism-based. Put shortly: as §3
The subject of test [9] is Aspergillus flavus. Briefly: Antifungal activity against Aspergillus flavus ATCC 204304 assessed as microbial growth inhibition by microdilution assay. The class given is functional, organism-based. The method in brief:
as §3

The subject of test [10] is Aspergillus terreus. Description: Antifungal activity against Aspergillus terreus CDC 317 assessed as microbial growth inhibition by microdilution assay. It counts as functional, organism-based. Put shortly: as §3
The subject of test [11] is Candida albicans. Description: Antifungal activity against Candida albicans […] assessed as microbial growth inhibition after 24 hrs by microdilution assay. It counts as functional, organism-based. Put shortly: (§4)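 Yeast microdilution by the AFST-EUCAST method at an inoculum of 1–5 × 10^5 CFU/mL, final compound concentrations 50–3.125 μg/mL, in duplicate. MIC is the lowest concentration giving 90% growth reduction after 24 h at 35 °C. Untreated inoculum served as negative control. Values are the geometric mean of duplicate tests in three assays.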

The test system of test [12] is Candida parapsilosis. Briefly: Antifungal activity against Candida parapsilosis ATCC 22019 assessed as microbial growth inhibition after 24 hrs by microdilution assay. The class given is functional, organism-based. The method in brief:
as §4

Test [13] deals with Candida tropicalis. Briefly: Antifungal activity against Candida tropicalis ATCC 200956 assessed as microbial growth inhibition after 24 hrs by microdilution assay. The class given is functional, organism-based. Put shortly: as §4
Test [14] concerns HeLa. Briefly: Selectivity index, ratio of IC50 for African green monkey Vero cells to IC50 for human HeLa cells. It counts as functional. Put shortly: as §2

`Cc1ccc(S(=O)(=O)NC[C@]2(C)CCC[C@]3(C)c4cc(O)c(C(C)C)cc4CC[C@@H]23)cc1`: the IC50 in test [1] is over 50 µM; in test [2] it was 30.9 µM; in test [4] it was 36 µM; in [6] it was 82.5 µM. Besides, the results for the “Ratio IC50” value in test [3] and in test [5] were 2.7 and 2.3, respectively. In addition, the outcome in test [7], in test [8], in test [9], in test [10], in test [11] and in test [12] was inactive. The result in [13] was inactive.

Turning to `CC(=O)Oc1cc2c(cc1C(C)C)C(=O)C[C@H]1[C@](C)(CN3C(=O)c4c(Cl)c(Cl)c(Cl)c(Cl)c4C3=O)CCC[C@]21C`, the IC50 is 7.3 µM in test [1], 12.3 µM in test [2], 8.3 µM in [4] and over 320 µM in test [6]. The “Ratio IC50” value is over 43.8 in test [14], over 26 in test [3] and over 38.5 in [5]. For the same compound, the result in [7], in test [8], in [9], in test [10], in test [11] and in test [12] was inactive. Also, the result in [13] was inactive.

With `CC(=O)Oc1cc2c(cc1C(C)C)CC[C@H]1[C@](C)(CN3C(=O)c4c(Cl)c(Cl)c(Cl)c(Cl)c4C3=O)CCC[C@]21C`, the IC50 in test [1], in test [2] and in test [4] was over 40 µM throughout. The result in test [7], in [8], in test [9], in test [10], in test [11] and in [12] was inactive. Besides, the outcome in test [13] was inactive.

As to `CC(=O)O[C@H]1C(=O)[C@@]2(C)[C@H]([C@H](OC(=O)c3ccccc3)[C@]3(O)C[C@H](OC(=O)[C@H](O)[C@@H](NC(=O)c4ccccc4)c4ccccc4)C(C)=C1C3(C)C)[C@]1(OC(C)=O)CO[C@@H]1C[C@@H]2O` [PACLITAXEL], the IC50 in test [1] came out at 0.099 µM; in test [2], 0.0005 µM; in test [6], 0.65 µM.

With `CC(=O)Oc1cc2c(cc1C(C)C)CC[C@H]1[C@](C)(CN3C(=O)c4ccccc4C3=O)CCC[C@]21C`, the IC50 in test [1], in [2] and in [4] was over 50 µM throughout. The result in test [7], in test [8], in test [9], in test [10], in [11] and in [12] was inactive. The result in [13] was inactive.

On to `COc1cccc2c1C(=O)c1c(O)c3c(c(O)c1C2=O)C[C@@](O)(C(=O)CO)C[C@@H]3O[C@H]1C[C@H](N)[C@H](O)[C@H](C)O1` [DOXORUBICIN], for which the IC50 in test [1] worked out at 0.834 µM; in test [2], 0.012 µM; in [4], 0.077 µM; in [6] it was 1.93 µM.

As for `CC(C)c1cc2c(cc1O)[C@@]1(C)CCC[C@@](C)(CN3C(=O)c4c(Cl)c(Cl)c(Cl)c(Cl)c4C3=O)[C@@H]1CC2`, the IC50 was 29 µM in test [1], 21.9 µM in test [2], over 40 µM in test [4] and 267 µM in [6]. The results for the “Ratio IC50” value in test [14] and in test [3] were 9.2 and 12.2, respectively. Also, the outcome in test [7], in test [8], in test [9], in test [10], in test [11] and in test [12] was inactive. Besides, in test [13], the result was inactive.

In the case of `CC(=O)Oc1cc2c(cc1C(C)C)/C(=N\S(=O)(=O)c1ccc(C)cc1)C[C@H]1[C@](C)(CN3C(=O)c4c(Cl)c(Cl)c(Cl)c(Cl)c4C3=O)CCC[C@]21C`, the IC50 in [1], in test [2] and in test [4] was over 30 µM each time. In addition, the result in test [7], in test [8], in test [9], in [10], in test [11] and in [12] was inactive. Further, in [13], the outcome was inactive.

`CC(C)c1cc2c(cc1O)[C@@]1(C)CCCC(C)(C)[C@@H]1CC2` [FERRUGINOL]: the IC50 in test [1] was 64.9 µM; in [2] it was 48.2 µM; in [4], 21.3 µM; in test [6] it was 90.4 µM. Besides, the “Ratio IC50” value was 1.4 in [14], 1.9 in test [3] and 4.2 in test [5]. The outcome in test [7], in test [8], in [9], in test [10], in test [11] and in test [12] was inactive. In [13], the outcome was inactive.

For `CC(C)c1cc2c(cc1O)[C@@]1(C)CCC[C@@](C)(CN)[C@@H]1CC2`, the IC50 was over 80 µM in test [1], 49.4 µM in test [2], over 80 µM in test [4] and 39.8 µM in test [6]. Moreover, in test [3], the “Ratio IC50” value turned out to be 0.8. For the same compound, the result in [7], in test [8], in test [9], in test [10], in test [11] and in test [12] was inactive. For the same compound, the outcome in test [13] was inactive.
